NPY-Y1 PAM-ag = NPY-Y1 receptor potentiators or agonists, primary screen, cell-based. AID 1304, 2008. Neuropeptide Y receptor type 1 (Homo sapiens), P25929. 0.37% of 220,000 active. activation, % at 3.6 µM. NPY-Y1 expressing cells, potentiator/agonist activation; in the data active = activation above about 33%, passing the limit was not always enough;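 note: cells stimulated with NPY at EC10 then isoproterenol at EC100; 0% = low agonist plus stimulus and 100% = saturating agonist plus stimulus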
NPY-Y1 antag = NPY-Y1 receptor antagonists, primary screen, cell-based; HEK293-CNG Y1 cells, membrane potential fluorescence; NPY at EC95, then isoproterenol; 1% of 200,000 active; inhibition, % at 3.6 µM;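 active = inhibition above the campaign mean inhibition of all tested compounds plus 3 SD, cut at about 20% in these data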;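 note: 0% = DMSO wells given NPY plus isoproterenol and 100% = isoproterenol alone without NPY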
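Material: HEK293 cells co-expressing NPY Y1 receptor and cyclic-nucleotide gated channel. Timing: compound incubation 1 h at room temperature, readout 45 min post-stimulation. Signal: fluorescence, membrane potential probe.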
NPY-Y2 antag = NPY-Y2 receptor antagonists, primary screen, cell-based; 0.99% of 140,000 active; NPY-Y2 expressing cells, antagonist mode; inhibition, % at 2.7 µM; Neuropeptide Y receptor type 2 (Homo sapiens), P49146; in the data active = inhibition above about 17%;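 note: 0% = vehicle with agonist challenge and 100% = reference antagonist with challenge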
Target sequence (P49146 whole entry, looked up): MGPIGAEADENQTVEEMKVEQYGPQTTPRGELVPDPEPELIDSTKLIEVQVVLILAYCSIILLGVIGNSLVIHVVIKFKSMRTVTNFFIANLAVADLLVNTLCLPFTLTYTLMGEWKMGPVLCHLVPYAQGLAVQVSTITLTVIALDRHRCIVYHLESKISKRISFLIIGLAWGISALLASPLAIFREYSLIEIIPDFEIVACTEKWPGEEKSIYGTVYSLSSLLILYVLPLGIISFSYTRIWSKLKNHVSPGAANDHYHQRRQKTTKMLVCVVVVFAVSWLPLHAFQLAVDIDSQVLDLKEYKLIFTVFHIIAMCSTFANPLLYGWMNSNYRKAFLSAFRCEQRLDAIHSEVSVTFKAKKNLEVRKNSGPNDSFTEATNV
NPY-Y2 PAM-ag = NPY-Y2 potentiators or agonists, primary screen, cell-based; Neuropeptide Y receptor type 2 (Homo sapiens), P49146; cells expressing NPY-Y2, potentiator/agonist read-out; activation, % at 3.6 µM; 0.45% of 220,000 active; in the data active = activation above about 27%;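 note: cells stimulated with NPY near EC25 plus isoproterenol at EC100; 0% = vehicle plus submaximal agonist and 100% = vehicle plus saturating agonist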
S1P4 agonist = S1P4 receptor agonists, primary screen, cell-based. S1P4-expressing cell line, agonist reporter assay. activation, % at 4.98 µM. 0.35% of 220,000 active. AID 1509, 2009; in the data active = activation above about 11%;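 note: 0% = DMSO vehicle and 100% = reference agonist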
S1P4 antag = S1P4 receptor antagonists, primary screen, cell-based; Sphingosine 1-phosphate receptor 4 (Homo sapiens), O95977; S1P4-expressing cells, antagonist mode, reporter read-out; inhibition, % at 4.98 µM; 0.26% of 220,000 active; in the data active = inhibition above about 29%;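 note: 0% = wells stimulated with agonist and 100% = vehicle wells without agonist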
NPY-Y1 antag ct = NPY-Y1 receptor antagonists, selectivity check, counter-screen for NPY-Y2 antagonist project, cell-based. cell-based NPY-Y1 antagonism counterscreen. inhibition, % at 3.6 µM. 19% of 710 active. shares compounds with NPY-Y2 antag; in the data active = inhibition above about 20%;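 note: cells challenged with NPY then isoproterenol with cAMP sensed through a CNG channel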
NPY-Y2 ant conf = NPY-Y2 receptor antagonists, retest of hits, confirmation, HEK293-CNG cells, membrane potential fluorescence, triplicate | inhibition, % at 2.8 µM | HEK293 NPY-Y2 CNG channel | shares compounds with NPY-Y2 antag | 32% of 710 active | AID 1257, 2008;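 active = mean inhibition of triplicate wells above the hit cutoff set in the primary screen, cut at about 17% in these data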;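 note: 0% = DMSO with NPY challenge and 100% = BIIE0246 high control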
An asterisk follows results filed as active; . = not tested or not shown. Rows were chosen to be rich in hits. Some 2.4% of all compounds tested hit in one or more screens of this group.

SMILES	NPY-Y1 PAM-ag	NPY-Y1 antag	NPY-Y2 antag	NPY-Y2 PAM-ag	S1P4 agonist	S1P4 antag	NPY-Y1 antag ct	NPY-Y2 ant conf
CC1=CC(C)(C)N(S(=O)(=O)c2ccc(C)cc2)c2ccc(C)cc21	7	8	21*	-2	0	11	24*	20*
Cc1ccc(NC(=O)COC(=O)c2ccc(OCc3c(C)noc3C)cc2)cc1S(=O)(=O)N1CCOCC1	-9	-4	1	6	2	-6	.	.
CCOc1ccc(N2C(=O)/C(=C\c3ccccc3OC)S(=O)(=O)C2c2cccc([N+](=O)[O-])c2)cc1 (configuration not stated)	-4	-2	0	14	1	-8	.	.
Cc1cc(C)n(-c2nnc(NC34CC5CC(CC(C5)C3)C4)nn2)n1	28	-8	-4	28	1	-1	.	.
O=C1c2ccccc2C(=O)N1n1cccc1	4	-3	0	1	2	-4	.	.
CCc1nc2sc(C#N)c(N)c2c2c1CCCC2	-76	49*	57*	-20	2	0	.	.
COC(=O)c1ccccc1NC(=O)c1cnn2c(C(F)F)cc(C3CC3)nc12	-34	16	19*	1	-3	-5	44*	32*
COc1ccc(/C=C/C(=O)c2cc(F)ccc2OC(=O)c2ccccc2)cc1OC	13	12	9	-13	1	12	.	.
Fc1cccc(CSc2ccc(-c3ccc4c(c3)OCO4)nn2)c1	-19	12	19*	-8	0	-10	12	9
CCCC(=O)c1c[nH]c(C(=O)NCCc2ccccn2)c1	-22	3	3	-10	1	-2	.	.
CN(C)CCOC(C1CCCCC1)C1CCCCC1	-34	18	27*	-14	-4	-17	12	16
N#C/C(=C\c1ccncc1)C(N)=O	-6	-6	.	-5	0	-7	.	.
Cn1c(=O)c2c(nc(SCC(=O)c3ccccc3F)n2C)n(C)c1=O	3	1	.	1	2	-32	.	.
CCc1noc(C)c1C(=O)N1CC(C)OC(C)C1 (configuration not stated)	78*	-10	-1	96*	-2	-2	.	.
CCN1CCN(c2ccc(S(=O)(=O)N3CCCCC3)cc2NC(=O)c2ccc(F)cc2)CC1	9	3	18*	-8	-1	-15	0	7
O=C(COC(=O)c1cccc(Br)c1)NCCC1=CCCCC1	-15	3	.	-29	3	-22	.	.
Nc1ccc(SCC(=O)Nc2cccc([N+](=O)[O-])c2)cc1	3	-1	.	18	-1	0	.	.
O=C(NC1CCCCC1)c1cnn2c(C(F)(F)F)cc(-c3ccco3)nc12	-25	13	19*	5	2	-11	10	3
CCCn1c(SCC(=O)N2CCCC(C)C2)nnc1-c1ccccn1 (configuration not stated)	-7	2	.	3	0	-3	.	.
COc1ccc(CSc2n[nH]c(C)n2)cc1Br	7	-2	-2	14	3	-5	.	.
CCN(CC)c1nc2cc(OC)ccc2cc1C#N	-2	3	23*	15	2	-3	1	4
Clc1ccc(CSc2cc3c(nn2)-c2ccccc2CC3)cc1Cl	-50	16	20*	-24	0	0	20	36*
O=C(Nc1ccccc1Cl)C1C2CCC3C(CCC21)C3(Cl)Cl (configuration not stated)	-33	20	18*	2	0	2	12	10

Screens (PubChem)
